Assay results: the M2OR odorant receptor database
Changes are numbered by the printed parent chain.

How the values were obtained:
Conditions in all cases: stereoisomer not certain
OR1F12P (Homo sapiens) = biological target: T1, OR1F12P (Homo sapiens) (UniProt Q8NHA8)
T1 sequence (whole entry): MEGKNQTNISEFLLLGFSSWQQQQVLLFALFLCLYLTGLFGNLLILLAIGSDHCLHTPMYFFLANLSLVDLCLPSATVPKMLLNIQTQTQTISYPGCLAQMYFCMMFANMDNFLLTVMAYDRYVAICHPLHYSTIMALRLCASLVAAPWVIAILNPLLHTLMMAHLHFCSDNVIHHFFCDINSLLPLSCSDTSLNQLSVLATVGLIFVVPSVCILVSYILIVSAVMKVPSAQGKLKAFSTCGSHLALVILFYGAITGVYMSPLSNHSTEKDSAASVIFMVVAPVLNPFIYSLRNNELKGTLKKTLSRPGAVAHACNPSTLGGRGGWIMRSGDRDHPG
In short: (§1)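 Assay methods differ from source to source, frequently being transient luciferase assays in mammalian cell lines. For each receptor–molecule pair, the label responsive (active) applies when the original authors judged the measured signal statistically different from baseline, and non-responsive (inactive) applies otherwise.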

OR1F1 = tested on: T2, OR1F1
T2 sequence (whole entry): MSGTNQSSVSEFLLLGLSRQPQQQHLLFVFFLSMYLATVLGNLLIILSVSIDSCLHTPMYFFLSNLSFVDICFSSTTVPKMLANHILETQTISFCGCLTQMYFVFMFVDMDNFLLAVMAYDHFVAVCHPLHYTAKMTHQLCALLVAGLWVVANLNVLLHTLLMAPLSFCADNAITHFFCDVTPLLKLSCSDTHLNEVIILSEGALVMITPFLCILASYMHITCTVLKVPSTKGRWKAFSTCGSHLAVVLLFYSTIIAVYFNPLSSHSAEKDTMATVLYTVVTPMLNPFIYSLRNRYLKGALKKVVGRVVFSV
In short: as §1

OR1G1 (Homo sapiens) = biological target: T3, OR1G1 (Homo sapiens) (UniProt P47890)
T3 sequence (whole entry): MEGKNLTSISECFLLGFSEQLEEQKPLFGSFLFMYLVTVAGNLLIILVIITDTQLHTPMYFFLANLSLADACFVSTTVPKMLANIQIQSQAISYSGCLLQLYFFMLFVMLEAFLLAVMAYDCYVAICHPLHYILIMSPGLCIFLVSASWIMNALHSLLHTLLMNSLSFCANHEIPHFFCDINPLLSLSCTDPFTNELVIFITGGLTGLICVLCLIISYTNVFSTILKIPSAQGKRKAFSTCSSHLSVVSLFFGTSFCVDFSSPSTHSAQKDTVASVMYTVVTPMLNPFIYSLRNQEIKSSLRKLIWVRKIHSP
In short: as §1

OR1I1 (Homo sapiens) = biological target: T4, OR1I1 (Homo sapiens) (UniProt O60431)
T4 sequence (whole entry): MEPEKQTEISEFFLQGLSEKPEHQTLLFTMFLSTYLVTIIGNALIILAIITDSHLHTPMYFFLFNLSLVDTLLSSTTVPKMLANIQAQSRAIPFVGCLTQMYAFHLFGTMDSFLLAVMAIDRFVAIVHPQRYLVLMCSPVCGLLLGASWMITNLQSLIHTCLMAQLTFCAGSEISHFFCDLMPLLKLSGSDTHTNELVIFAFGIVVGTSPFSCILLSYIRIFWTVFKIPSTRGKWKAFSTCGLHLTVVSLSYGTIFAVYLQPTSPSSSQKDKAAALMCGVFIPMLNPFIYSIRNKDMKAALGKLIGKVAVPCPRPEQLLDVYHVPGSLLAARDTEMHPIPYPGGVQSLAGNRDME
In short: as §1

OR1J1 (Homo sapiens) = biological target: T5, OR1J1 (Homo sapiens) (UniProt Q8NGS3)
T5 sequence (whole entry): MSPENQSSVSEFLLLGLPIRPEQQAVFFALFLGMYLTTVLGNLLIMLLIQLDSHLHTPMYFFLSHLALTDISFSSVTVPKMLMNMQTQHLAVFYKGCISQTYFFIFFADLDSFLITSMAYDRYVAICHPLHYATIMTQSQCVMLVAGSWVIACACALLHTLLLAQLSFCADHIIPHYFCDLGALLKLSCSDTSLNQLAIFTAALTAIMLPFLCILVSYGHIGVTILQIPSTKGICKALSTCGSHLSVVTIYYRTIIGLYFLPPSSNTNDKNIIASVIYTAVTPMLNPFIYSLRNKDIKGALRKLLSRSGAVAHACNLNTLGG
In short: as §1

OR1J2 (Homo sapiens) = biological target: T6, OR1J2 (Homo sapiens) (UniProt Q8NGS2)
T6 sequence (whole entry): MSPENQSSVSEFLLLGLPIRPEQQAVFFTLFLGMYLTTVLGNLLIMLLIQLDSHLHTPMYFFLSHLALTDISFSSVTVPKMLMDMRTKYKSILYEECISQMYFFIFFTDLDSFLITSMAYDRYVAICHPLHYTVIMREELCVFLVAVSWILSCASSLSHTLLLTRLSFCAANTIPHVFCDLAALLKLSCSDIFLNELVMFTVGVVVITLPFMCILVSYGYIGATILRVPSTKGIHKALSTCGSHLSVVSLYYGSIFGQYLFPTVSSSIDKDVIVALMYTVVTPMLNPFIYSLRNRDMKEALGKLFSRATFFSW
In short: as §1

OR1J4 (Homo sapiens) = biological target: T7, OR1J4 (Homo sapiens) (UniProt Q8NGS1)
T7 sequence (whole entry): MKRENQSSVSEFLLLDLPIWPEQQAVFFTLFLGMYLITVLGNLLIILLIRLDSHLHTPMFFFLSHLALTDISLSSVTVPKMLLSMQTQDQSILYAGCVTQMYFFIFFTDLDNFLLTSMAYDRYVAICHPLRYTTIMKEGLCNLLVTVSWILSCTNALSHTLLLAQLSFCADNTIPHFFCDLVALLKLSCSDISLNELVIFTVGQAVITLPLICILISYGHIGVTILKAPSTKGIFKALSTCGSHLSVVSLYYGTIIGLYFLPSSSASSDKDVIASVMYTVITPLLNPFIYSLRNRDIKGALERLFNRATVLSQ
In short: as §1

OR1K1 (Homo sapiens) = biological target: T8, OR1K1 (Homo sapiens) (UniProt Q8NGR3)
T8 sequence (whole entry): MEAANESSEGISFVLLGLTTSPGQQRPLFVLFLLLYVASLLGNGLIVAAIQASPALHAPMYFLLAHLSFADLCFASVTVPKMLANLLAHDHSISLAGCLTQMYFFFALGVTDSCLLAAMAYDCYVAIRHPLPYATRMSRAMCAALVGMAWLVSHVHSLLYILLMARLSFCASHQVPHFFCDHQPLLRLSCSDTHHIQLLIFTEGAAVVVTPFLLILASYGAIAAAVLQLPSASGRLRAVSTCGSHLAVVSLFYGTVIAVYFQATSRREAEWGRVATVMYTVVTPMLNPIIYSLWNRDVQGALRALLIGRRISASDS
In short: as §1

OR1L1 = tested on: T9, OR1L1
T9 sequence (whole entry): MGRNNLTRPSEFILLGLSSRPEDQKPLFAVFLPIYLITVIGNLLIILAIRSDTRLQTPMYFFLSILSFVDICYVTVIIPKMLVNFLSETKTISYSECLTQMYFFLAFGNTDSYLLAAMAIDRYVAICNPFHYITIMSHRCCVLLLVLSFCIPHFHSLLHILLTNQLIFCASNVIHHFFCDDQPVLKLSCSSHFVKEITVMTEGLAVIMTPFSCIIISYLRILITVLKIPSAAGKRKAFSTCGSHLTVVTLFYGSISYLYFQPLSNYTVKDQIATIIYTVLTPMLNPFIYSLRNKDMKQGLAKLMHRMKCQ
In short: as §1

OR1L3 (Homo sapiens) = biological target: T10, OR1L3 (Homo sapiens) (UniProt Q8NH93)
T10 sequence (whole entry): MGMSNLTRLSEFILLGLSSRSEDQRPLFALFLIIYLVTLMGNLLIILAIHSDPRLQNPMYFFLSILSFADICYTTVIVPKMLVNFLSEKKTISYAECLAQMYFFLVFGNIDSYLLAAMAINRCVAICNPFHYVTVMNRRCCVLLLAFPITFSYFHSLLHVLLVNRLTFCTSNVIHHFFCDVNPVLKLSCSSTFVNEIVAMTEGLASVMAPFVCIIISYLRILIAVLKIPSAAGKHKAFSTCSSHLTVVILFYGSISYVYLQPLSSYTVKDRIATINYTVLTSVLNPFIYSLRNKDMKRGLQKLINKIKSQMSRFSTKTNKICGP
In short: as §1

OR1L4 (Homo sapiens) = biological target: T11, OR1L4 (Homo sapiens) (UniProt Q8NGR5)
T11 sequence (whole entry): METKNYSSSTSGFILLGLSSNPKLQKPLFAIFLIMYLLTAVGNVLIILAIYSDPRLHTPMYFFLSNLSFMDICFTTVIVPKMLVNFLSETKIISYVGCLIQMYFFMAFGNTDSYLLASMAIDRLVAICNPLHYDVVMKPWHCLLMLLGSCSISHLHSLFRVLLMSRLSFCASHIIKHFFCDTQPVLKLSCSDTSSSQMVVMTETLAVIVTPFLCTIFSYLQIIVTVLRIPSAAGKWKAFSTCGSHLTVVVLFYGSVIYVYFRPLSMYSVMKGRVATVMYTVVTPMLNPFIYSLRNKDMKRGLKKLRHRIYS
In short: as §1

OR1L4 = tested on: T12, OR1L4
T12 sequence (whole entry): T11 sequence (whole entry) with G234R
In short: as §1

OR1L6 = tested on: T13, OR1L6
T13 sequence (whole entry): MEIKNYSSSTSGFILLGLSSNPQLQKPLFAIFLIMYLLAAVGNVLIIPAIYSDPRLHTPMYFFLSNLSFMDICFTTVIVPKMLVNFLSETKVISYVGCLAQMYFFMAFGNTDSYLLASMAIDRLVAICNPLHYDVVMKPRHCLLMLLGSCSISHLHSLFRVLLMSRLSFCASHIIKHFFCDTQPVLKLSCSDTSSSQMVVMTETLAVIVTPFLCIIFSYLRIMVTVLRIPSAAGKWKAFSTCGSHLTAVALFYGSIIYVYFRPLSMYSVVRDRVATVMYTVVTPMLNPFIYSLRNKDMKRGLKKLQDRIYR
In short: as §1

OR1L8 (Homo sapiens) = biological target: T14, OR1L8 (Homo sapiens) (UniProt Q8NGR8)
T14 sequence (whole entry): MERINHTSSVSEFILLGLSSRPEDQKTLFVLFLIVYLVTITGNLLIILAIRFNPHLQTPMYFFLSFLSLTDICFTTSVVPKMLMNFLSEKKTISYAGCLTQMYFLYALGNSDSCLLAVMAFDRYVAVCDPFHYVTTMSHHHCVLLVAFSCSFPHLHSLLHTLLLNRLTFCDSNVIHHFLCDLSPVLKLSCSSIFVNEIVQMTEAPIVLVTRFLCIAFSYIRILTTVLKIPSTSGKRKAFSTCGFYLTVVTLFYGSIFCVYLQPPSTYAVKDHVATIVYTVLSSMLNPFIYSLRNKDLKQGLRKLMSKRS
In short: as §1

OR1L8 T27P R211P = tested on: T15, OR1L8 T27P R211P
T15 sequence (whole entry): T14 sequence (whole entry) with T27P, R211P
In short: as §1

OR1M1 (Homo sapiens) = biological target: T16, OR1M1 (Homo sapiens) (UniProt Q8NGA1)
T16 sequence (whole entry): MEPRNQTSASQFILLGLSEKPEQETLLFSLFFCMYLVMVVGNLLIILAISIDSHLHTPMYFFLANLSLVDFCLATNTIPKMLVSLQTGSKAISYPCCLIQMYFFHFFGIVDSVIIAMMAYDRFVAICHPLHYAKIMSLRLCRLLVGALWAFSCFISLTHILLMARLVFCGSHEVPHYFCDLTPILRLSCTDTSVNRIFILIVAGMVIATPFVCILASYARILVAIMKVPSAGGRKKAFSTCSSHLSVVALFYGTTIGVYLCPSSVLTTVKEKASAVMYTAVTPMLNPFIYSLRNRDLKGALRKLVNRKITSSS
In short: as §1

OR1N1 (Homo sapiens) = biological target: T17, OR1N1 (Homo sapiens) (UniProt Q8NGS0)
T17 sequence (whole entry): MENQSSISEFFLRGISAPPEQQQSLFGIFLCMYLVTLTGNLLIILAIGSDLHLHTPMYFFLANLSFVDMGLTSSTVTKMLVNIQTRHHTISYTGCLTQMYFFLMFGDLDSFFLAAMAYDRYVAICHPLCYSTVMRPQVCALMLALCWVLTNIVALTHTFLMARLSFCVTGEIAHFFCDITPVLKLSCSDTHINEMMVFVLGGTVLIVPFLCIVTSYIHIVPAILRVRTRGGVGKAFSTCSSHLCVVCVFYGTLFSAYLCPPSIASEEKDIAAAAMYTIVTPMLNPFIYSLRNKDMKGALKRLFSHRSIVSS
In short: as §1

OR1N2 W37R = tested on: T18, OR1N2 W37R
T18 sequence (whole entry): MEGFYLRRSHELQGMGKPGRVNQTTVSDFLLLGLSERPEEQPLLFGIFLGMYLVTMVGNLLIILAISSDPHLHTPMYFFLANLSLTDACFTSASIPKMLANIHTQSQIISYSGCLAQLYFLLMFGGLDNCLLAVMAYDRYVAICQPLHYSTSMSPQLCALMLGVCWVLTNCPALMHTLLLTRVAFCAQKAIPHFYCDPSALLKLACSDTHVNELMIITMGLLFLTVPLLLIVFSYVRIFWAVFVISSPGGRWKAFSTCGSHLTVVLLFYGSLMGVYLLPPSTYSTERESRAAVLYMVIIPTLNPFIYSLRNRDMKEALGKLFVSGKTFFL
In short: as §1

Measured: odorant receptor agonist call

CC1=C(O)C(=O)OC1C (stereo not drawn)
inactive: all assays above
